Results reported in ChEMBL document CHEMBL4118248, “Small Molecule Proprotein Convertase Subtilisin/Kexin Type 9 (PCSK9) Inhibitors: Hit to Lead Optimization of Systemic Agents” (J Med Chem, 2018).
Activity calls are given as the source filed them. The rule behind the calls is not given here.

What was measured:
[1] = Lipophilicity, log D of the compound by shake flask method; format: physicochemical; conditions: octanol/water
How it was run: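 LogD measured by the shake-flask method.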

[2] = Apparent permeability in RRCK cells; format: ADME, cell-based, Canis lupus familiaris, MDCKII-LE; conditions: dog, MDCK
How it was run: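 Passive permeability measured in RRCK cells, a modified Madin-Darby canine kidney line; Papp reported in 10^-6 cm/s.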

[3] = Intrinsic clearance in rat liver microsomes; format: ADME, microsome; conditions: read-out: CLH
[4] = Intrinsic clearance in human liver microsomes; format: ADME, microsome; conditions: read-out: CLH
80S Ribosome [5] = test: Binding affinity to 80S ribosome in human HuH7 cells harboring pCMV-truncated human PCSK9 (1 to 152 residues)-proLuc assessed as inhibition of PCSK9 mRNA translation after overnight incubation by luciferase reporter gene assay; format: cell-based; conditions: huh-7
How it was run: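 Huh7 cells stably carry human PCSK9 prodomain (aa 1-152) fused to firefly luciferase (aa 2-550) in pcDNA3.1, kept under 900 µg/mL Geneticin. Plated 10,000/well in phenol red-free DMEM/10% FBS and left 4 h, then compound added (top final 20 µM, 0.5% DMSO). Incubated overnight at 37 °C, luminescence read with SteadyGlo.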

[6] = target: T1, Voltage-gated inwardly rectifying potassium channel KCNH2 (Homo sapiens, UniProt Q12809); test: Inhibition of dofetilide binding to human ERG by fluorescence polarization assay
CYP2C9 = CYP2C9 (Homo sapiens, UniProt P11712); test: Inhibition of CYP2C9 (unknown origin) at 3 uM relative to control; format: ADME
How it was run: (§1)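 Inhibition of CYP1A2, 2D6, 2C9 and 3A4 reported as IC50, or as percent inhibition at 3 µM.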

CYP3A4 = CYP3A4 (Homo sapiens, UniProt P08684); test: Inhibition of CYP3A4 (unknown origin) at 3 uM relative to control; format: ADME; how it was run: as §1
CYP1A2 = target: T2, CYP1A2 (Homo sapiens, UniProt P05177); test: Inhibition of CYP1A2 (unknown origin) at 3 uM relative to control; format: ADME; how it was run: as §1
T2 sequence (P05177 whole entry): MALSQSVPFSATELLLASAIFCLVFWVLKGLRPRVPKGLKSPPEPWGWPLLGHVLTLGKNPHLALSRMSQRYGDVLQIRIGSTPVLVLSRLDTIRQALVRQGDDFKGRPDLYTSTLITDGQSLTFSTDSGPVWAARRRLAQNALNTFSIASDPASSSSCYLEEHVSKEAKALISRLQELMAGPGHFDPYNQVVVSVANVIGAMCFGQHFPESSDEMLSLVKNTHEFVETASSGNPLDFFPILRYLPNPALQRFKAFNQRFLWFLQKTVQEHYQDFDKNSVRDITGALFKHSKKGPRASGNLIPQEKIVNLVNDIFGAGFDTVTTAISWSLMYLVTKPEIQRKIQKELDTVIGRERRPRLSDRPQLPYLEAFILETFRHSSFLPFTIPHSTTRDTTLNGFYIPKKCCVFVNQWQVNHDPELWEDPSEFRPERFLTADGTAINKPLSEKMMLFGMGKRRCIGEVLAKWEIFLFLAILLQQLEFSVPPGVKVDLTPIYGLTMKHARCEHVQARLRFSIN

CYP2D6 = CYP2D6 (Homo sapiens, UniProt P10635); test: Inhibition of CYP2D6 (unknown origin) at 3 uM relative to control; format: ADME; how it was run: as §1
80S Ribosome [7] = test: Binding affinity to 80S ribosome in human HuH7 cells assessed as inhibition of PCSK9 mRNA translation after overnight incubation by ELISA; format: cell-based; conditions: huh-7
How it was run: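 Huh7 cells kept in high-glucose DMEM, 10% BSA-free FBS, 2 mM L-glutamine, pen/strep at 37 °C, 5% CO2. Plated 7,500/well with compound or vehicle and incubated overnight (16-20 h). Secreted PCSK9 in the medium read by AlphaLISA: two antibodies to different mature-PCSK9 epitopes, biotinylated antibody 3 nM final, acceptor beads 10 µg/mL, 0.5 h rt; streptavidin donor beads 40 µg/mL, 1 h rt.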

Bone marrow cell = test: Cytotoxicity against rat bone marrow cells assessed as reduction in cell viability after 72 hrs by CellTiter-Glo assay; format: cell-based
IEC-6 = test: Cytotoxicity against rat IEC-6 cells assessed as reduction in cell viability after 3 days by CellTiter-Glo assay; format: cell-based; conditions: IEC-6, 72 h
How it was run: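 Rat intestinal epithelial IEC-6 cells; viability read by CellTiter-Glo ATP luminescence.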

[8] = Permeability from apical to basolateral side in MDCK cells harboring MDR1; format: ADME, cell-based, Canis lupus familiaris; conditions: dog, read-out: permeability
How it was run: (§2)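 Bidirectional permeability across MDR1-transfected MDCK monolayers, apical-to-basolateral and basolateral-to-apical; Papp reported in 10^-6 cm/s.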

[9] = Permeability from basolateral to apical side in MDCK cells harboring MDR1; format: ADME, cell-based, Canis lupus familiaris; conditions: dog, read-out: permeability; how it was run: as §2
[10] = Fraction unbound in rat plasma; format: ADME, cell-free
How it was run: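 Unbound fraction measured in rat plasma.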

[11] = target: T1, Voltage-gated inwardly rectifying potassium channel KCNH2; test: Inhibition of human ERG by patch clamp method
[12] = Selectivity index, ratio of IC50 for cytotoxicity against rat bone marrow cells to IC50 for 80S ribosome in human HuH7 cells harboring pCMV-truncated human PCSK9 (1 to 152 residues)-proLuc; format: toxicity, cell-based; conditions: read-out: Ratio IC50
[13] = Cytotoxicity against human CD34-positive hematopoietic progenitor cells assessed as reduction in cell viability after 72 hrs by CellTiter-Glo assay; format: cell-based
Rattus norvegicus [14] = test: Toxicity in Crl:CD(SD) rat assessed as single cell necrosis in crypt cells in ileum at 50 mg/kg/day, po daily via gavage for 14 days measured on day 15 post last dose; format: organism-based; conditions: in vivo, 336 h
Mus musculus = test: Inhibition of PCSK9 secretion in plasma of humanized PCSK9 C57BL6J mouse assessed as free plasma concentration required to show effect at 30 to 100 mg/kg, po via gavage measured up to 24 hrs by ELISA; format: functional
How it was run: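 Humanized PCSK9 mice given a single oral dose of 30 or 100 mg/kg, with vehicle group. Plasma PCSK9 followed over 0-24 h and normalized to t = 0. Free effective concentration derived from the whole time course with an indirect-effect PK/PD model.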

Rattus norvegicus [15] = test: Toxicity in Crl:CD(SD) rat assessed as discolored/mottled liver at 50 mg/kg/day, po daily via gavage for 14 days measured on day 15 post last dose; format: organism-based; conditions: in vivo, 336 h
How it was run: (§3)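 Male rats, 5 per group, given vehicle or compound at 50 mg/kg/day by oral gavage for 14 days. Mortality, clinical signs and hematology monitored throughout. Necropsy on day 15 with microscopy of bone marrow, ileum, duodenum, jejunum and liver. Toxicokinetics at 1, 3, 6 and 24 h post-dose on day 14.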

Rattus norvegicus [16] = test: Toxicity in Crl:CD(SD) rat assessed as mortality at >= 150 mg/kg/day, po daily via gavage for 14 days measured on day 15 post last dose; format: organism-based; conditions: in vivo, 336 h
Rattus norvegicus [17] = test: Toxicity in Crl:CD(SD) rat at 50 mg/kg/day, po daily via gavage for 14 days measured on day 15 post last dose; format: organism-based; conditions: in vivo, 336 h
How it was run: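 Male rats, 5 per group, given vehicle or test compound at 50 mg/kg by daily oral gavage for 14 days. Mortality, clinical signs and hematology were monitored throughout. Toxicokinetics were sampled at 1, 3, 6 and 24 h post-dose on day 14. Necropsy was on day 15, with microscopic evaluation of bone marrow, ileum, duodenum, jejunum and liver.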

Rattus norvegicus [18] = test: Toxicity in Crl:CD(SD) rat assessed as mortality at 500 mg/kg/day, po daily via gavage for 14 days; format: organism-based; conditions: in vivo, 336 h
How it was run: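 Rats dosed orally at 50, 150 and 500 mg/kg/day for 14 days; crypt epithelium of duodenum/jejunum examined histologically and mortality recorded.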

[19] = Total Cmax in Crl:CD(SD) rat at 50 mg/kg/day, po daily via gavage for 14 days measured on day 14 post last dose up to 24 hrs; format: ADME, organism-based; set-up: dose 50 mg/kg/day, route oral; conditions: in vivo
[20] = Total plasma concentration in Crl:CD(SD) rat at 50 mg/kg/day, po daily via gavage for 14 days measured on day 14 post last dose up to 24 hrs; format: ADME, organism-based; conditions: in vivo
Rattus norvegicus [21] = test: Toxicity in Crl:CD(SD) rat at 50 mg/kg/day, po daily via gavage for 14 days; format: organism-based; conditions: in vivo, 336 h
Ribosome [22] = test: Binding affinity to 80S ribosome in rat IEC-6 cells assessed as induction of changes in Ndc80 nascent chain expression at 4 uM by ribosome profiling method; format: cell-based
How it was run: (§4)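 Rat IEC-6 cells exposed 1 h to 4 µM compound or vehicle, followed by ribosome profiling. Cumulative read fractions along annotated protein regions compared with vehicle. RPKM taken from reads 3' of the Dmax position when the Dmax Z-score is >2.0, otherwise 3' of codon 50.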

Ribosome [23] = test: Binding affinity to 80S ribosome in rat IEC-6 cells assessed as induction of changes in Cox15 nascent chain expression at 4 uM by ribosome profiling method; format: cell-based; how it was run: as §4
80S Ribosome [24] = test: Binding affinity of [3H]PF-06446846 to human 80S ribosome
Rattus norvegicus [25] = test: Toxicity in Crl:CD(SD) rat assessed as hepatocyte vacuolation at 50 mg/kg/day, po daily via gavage for 14 days measured on day 15 post last dose; format: organism-based; conditions: in vivo, 336 h; how it was run: as §3

T1 sequence (Q12809 whole entry): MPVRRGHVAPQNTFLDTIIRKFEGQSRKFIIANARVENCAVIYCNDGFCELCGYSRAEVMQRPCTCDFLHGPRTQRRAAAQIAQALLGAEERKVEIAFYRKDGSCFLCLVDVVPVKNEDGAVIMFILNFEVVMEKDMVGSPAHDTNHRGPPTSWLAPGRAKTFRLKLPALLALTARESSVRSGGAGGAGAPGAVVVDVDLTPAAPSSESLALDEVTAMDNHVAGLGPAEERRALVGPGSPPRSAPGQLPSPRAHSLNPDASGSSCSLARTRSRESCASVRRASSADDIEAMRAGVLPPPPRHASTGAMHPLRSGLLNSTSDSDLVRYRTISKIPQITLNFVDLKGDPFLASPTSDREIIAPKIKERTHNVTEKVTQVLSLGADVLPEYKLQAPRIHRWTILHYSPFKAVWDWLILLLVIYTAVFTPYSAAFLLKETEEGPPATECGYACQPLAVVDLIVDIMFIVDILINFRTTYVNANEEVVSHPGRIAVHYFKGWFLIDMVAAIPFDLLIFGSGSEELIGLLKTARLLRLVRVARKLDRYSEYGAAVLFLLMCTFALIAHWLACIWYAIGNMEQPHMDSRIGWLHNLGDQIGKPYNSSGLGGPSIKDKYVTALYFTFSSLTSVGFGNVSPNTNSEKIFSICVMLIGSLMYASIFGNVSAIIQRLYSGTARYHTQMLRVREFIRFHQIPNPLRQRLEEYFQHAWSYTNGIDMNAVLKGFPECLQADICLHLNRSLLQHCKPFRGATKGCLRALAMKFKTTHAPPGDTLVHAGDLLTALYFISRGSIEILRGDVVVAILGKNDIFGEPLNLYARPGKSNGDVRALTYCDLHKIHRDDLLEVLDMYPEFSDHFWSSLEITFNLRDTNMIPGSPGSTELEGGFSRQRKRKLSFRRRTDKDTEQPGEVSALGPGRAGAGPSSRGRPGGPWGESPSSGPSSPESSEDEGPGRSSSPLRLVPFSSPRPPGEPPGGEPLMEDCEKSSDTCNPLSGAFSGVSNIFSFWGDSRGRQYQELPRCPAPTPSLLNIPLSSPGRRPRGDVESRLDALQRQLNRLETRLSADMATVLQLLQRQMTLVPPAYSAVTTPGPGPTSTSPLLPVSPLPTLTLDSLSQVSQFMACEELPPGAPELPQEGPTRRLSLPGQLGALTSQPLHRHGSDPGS
CYP3A4, sequence (P08684 whole entry): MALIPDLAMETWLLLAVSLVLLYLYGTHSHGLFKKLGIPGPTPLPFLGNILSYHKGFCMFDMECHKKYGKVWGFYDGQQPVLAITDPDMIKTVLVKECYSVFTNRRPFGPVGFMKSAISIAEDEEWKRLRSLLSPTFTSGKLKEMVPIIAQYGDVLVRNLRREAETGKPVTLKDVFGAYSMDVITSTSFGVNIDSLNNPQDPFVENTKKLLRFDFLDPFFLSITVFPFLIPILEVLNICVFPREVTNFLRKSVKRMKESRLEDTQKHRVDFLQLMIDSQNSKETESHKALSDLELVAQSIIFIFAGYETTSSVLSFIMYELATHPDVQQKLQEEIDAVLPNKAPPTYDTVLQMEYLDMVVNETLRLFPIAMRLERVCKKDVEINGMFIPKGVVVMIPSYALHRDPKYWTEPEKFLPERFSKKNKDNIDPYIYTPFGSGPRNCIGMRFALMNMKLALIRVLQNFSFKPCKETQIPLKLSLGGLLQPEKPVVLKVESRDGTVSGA
CYP2C9, sequence (P11712 whole entry): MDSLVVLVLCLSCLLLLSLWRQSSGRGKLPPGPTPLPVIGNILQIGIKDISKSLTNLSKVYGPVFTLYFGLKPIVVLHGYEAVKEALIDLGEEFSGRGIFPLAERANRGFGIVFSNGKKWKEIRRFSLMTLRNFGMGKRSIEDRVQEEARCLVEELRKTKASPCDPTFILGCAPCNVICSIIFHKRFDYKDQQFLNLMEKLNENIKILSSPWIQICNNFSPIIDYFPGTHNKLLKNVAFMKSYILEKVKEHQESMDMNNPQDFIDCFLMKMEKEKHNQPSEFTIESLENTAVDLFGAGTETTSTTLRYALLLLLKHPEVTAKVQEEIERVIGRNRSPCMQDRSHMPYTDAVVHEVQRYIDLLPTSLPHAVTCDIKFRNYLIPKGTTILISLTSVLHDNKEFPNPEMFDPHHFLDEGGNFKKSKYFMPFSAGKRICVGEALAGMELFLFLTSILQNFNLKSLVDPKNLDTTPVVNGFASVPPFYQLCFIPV
CYP2D6, sequence (P10635 whole entry): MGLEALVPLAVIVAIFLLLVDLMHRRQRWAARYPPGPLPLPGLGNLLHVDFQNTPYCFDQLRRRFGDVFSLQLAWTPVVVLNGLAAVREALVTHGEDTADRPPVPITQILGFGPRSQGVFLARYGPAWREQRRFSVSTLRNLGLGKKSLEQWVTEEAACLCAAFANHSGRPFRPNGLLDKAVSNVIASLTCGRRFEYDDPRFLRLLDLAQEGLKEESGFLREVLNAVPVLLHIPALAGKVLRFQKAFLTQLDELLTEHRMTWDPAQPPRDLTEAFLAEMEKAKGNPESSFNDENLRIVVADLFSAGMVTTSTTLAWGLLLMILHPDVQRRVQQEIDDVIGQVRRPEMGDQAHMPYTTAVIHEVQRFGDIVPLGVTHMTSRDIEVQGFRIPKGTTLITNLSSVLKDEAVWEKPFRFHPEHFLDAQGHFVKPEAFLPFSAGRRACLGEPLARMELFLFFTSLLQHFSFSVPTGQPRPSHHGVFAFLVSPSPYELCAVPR

COc1ccc(CCC(=O)N(c2nccc3ccccc23)[C@@H]2CCCNC2)cc1
logD [1]: 1.1
Papp [2]: 54 nm/s
microsomal CLint [3]: > 510 µL/min/mg
microsomal CLint [4]: 20.6 µL/min/mg
IC50 (80S Ribosome [5]): 2.63 µM
Ki [6]: 13 µM
inhibition at 3 µM (CYP2C9): < 20%
inhibition at 3 µM (CYP3A4): < 20%
inhibition at 3 µM (CYP1A2): < 20%
inhibition at 3 µM (CYP2D6): < 20%
IC50 (80S Ribosome [7]): 8.37 µM
IC50 (Bone marrow cell): > 20 µM

Cc1cnc2c(c1)nnn2-c1ccc(C(=O)N(c2ncccc2Cl)[C@@H]2CCCNC2)nc1
logD [1]: 0.7
IC50 (IEC-6): > 20 µM
Papp [2]: 62 nm/s
microsomal CLint [3]: 15.1 µL/min/mg
microsomal CLint [4]: 9.3 µL/min/mg
IC50 (80S Ribosome [5]): 0.85 µM
Ki [6]: 5.9 µM
inhibition at 3 µM (CYP2C9): < 13%
inhibition at 3 µM (CYP3A4): < 13%
inhibition at 3 µM (CYP1A2): < 13%
inhibition at 3 µM (CYP2D6): < 13%
Papp A→B [8]: 13 nm/s
Papp B→A [9]: 199 nm/s
fraction unbound [10]: 0.24
IC50 [11]: 3.6 µM
selectivity ratio [12]: > 30
IC50 (80S Ribosome [7]): 1.37 µM
IC50 (Bone marrow cell): 20 to 65 µM
IC50 [13]: > 20 µM
Activity (Rattus norvegicus [14]): Non-Toxic
Cp(f) (Mus musculus): 175 nM
Activity (Rattus norvegicus [15]): Toxic
Activity (Rattus norvegicus [16]): Toxic
Activity (Rattus norvegicus [17]): Non-Toxic
Activity (Rattus norvegicus [18]): Toxic
Cmax [19]: 9.66 µg/mL
concentration [20]: 15.9 µM
NOAEL (Rattus norvegicus [21]): 4.231 µM
Activity (Ribosome [22]): Active
Activity (Ribosome [23]): Active
Ki (80S Ribosome [24]): 63 µM

Cc1cnc2c(c1)nnn2-c1ccc(C(=O)N(c2ncccc2Cl)[C@@H]2CCCNC2)cc1
logD [1]: 1.2
microsomal CLint [3]: 16.5 µL/min/mg
microsomal CLint [4]: 8.8 µL/min/mg
IC50 (80S Ribosome [5]): 0.41 µM
Ki [6]: 3.3 µM
IC50 (80S Ribosome [7]): 0.78 µM
IC50 (Bone marrow cell): > 19.7 µM
Activity (Rattus norvegicus [14]): Non-Toxic
Activity (Rattus norvegicus [15]): Toxic
Activity (Rattus norvegicus [25]): Toxic
